TRPC4 potent: allosteric potentiators of mouse TRPC4 channel | B-score at 10 µM | Q9QUQ5 | AID 2227 | actives 0.42% (n = 310,000) | HEK293 TRPC4beta/mu-opioid, DAMGO EC20, Fluo-4 Ca2+ flux; stronger effect = higher value;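 active = B-score of calcium response area above 5 SD of library B-scores, with initial fluorescence ratio within 5 SD of library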;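 note: B-score of integrated fluorescence ratio over time as area under calcium response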
Target sequence (Q9QUQ5 whole entry, looked up): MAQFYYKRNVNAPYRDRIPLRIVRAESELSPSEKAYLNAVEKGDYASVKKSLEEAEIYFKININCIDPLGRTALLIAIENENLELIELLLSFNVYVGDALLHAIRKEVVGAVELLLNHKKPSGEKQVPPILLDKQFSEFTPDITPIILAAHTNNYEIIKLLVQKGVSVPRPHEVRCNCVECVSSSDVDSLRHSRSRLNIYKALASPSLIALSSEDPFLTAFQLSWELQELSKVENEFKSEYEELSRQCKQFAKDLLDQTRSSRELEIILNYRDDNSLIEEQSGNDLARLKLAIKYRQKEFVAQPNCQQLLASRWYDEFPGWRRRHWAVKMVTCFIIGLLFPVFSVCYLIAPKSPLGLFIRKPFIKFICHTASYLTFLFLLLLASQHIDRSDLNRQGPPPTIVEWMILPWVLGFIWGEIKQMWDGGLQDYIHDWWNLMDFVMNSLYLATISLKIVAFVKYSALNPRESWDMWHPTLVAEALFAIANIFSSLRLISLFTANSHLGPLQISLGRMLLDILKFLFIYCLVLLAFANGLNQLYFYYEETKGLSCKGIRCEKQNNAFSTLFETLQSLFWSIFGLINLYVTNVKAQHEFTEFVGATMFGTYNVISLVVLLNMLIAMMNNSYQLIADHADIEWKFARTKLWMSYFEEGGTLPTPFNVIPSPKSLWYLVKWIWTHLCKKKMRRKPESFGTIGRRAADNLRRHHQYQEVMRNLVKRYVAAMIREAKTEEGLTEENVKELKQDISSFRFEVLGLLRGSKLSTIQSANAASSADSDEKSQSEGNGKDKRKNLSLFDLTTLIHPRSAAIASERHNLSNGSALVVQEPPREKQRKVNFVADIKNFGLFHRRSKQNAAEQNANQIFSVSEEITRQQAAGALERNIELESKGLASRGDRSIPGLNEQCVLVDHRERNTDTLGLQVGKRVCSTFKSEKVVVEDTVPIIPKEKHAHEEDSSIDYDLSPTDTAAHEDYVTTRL
TRPC4 act: activators of mouse TRPC4 channel; Q9QUQ5; HEK293 TRPC4beta/mu-opioid, Fluo4 calcium fluorescence; stronger effect = higher value; B-score at 10 µM; actives 0.49% (n = 310,000); AID 2237;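 active = B-score above 5 SD of library B-scores, and initial fluorescence ratio not above library mean plus 5 SD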;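 note: positive B-score marks a calcium rise read as TRPC4 activation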
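Assay system – TRPC4beta and mu-opioid receptor HEK293 stable cells · Measured by – Fluo4 fluorescence, kinetic · Schedule – dye loading 45 min room temperature, 110 s kinetic read · Read-out – B-scored integrated calcium fluorescence ratio · Controls – buffer and maximal DAMGO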
TRPC4 block: TRPC4 (mouse) channel inhibition; AID 2247; Q9QUQ5; actives 0.39% (n = 300,000); B-score at 10 µM; HEK293 TRPC4beta/mu-opioid, DAMGO-evoked Fluo4 calcium flux; stronger effect = lower value;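 active = B-score over 3 SD under the library average, no early fluorescence shift, positive overall ratio signal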
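Assay system: HEK293 cells with stable TRPC4beta plus mu-opioid receptor expression. Dosing: single dose. Measured by: Fluo4 Ca2+ flux fluorescence. Also added: DAMGO in two steps, submaximal then maximal. Read-out: B score from integrated Fluo4 fluorescence ratio.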
TRPC6 inh: blocks the mouse TRPC6 cation channel; Q61143; actives 1.1% (n = 310,000); B-score at 10 µM; HEK293-TRPC6, membrane potential dye, ACh-evoked depolarization; stronger effect = lower value;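 active = B-score under library mean minus 3 SD, initial fluorescence not abnormally high, positive integrated signal ratio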;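 note: B-score derived from integrated fluorescence ratio over the kinetic read; more negative B-score means stronger inhibition of depolarization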
TRPC6 activator: activators of mouse TRPC6 channel; HEK293-TRPC6 membrane potential dye fluorescence; stronger effect = higher value; B-score at 10 µM; Q61143; actives 0.13% (n = 310,000); AID 2550;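 active = B-score of the integrated fluorescence ratio above library mean plus 3 SD, and starting fluorescence ratio within library mean plus 5 SD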;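 note: higher score means more depolarization so channel activation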
* marks the source's active call; other numbers are inactive results; i = inactive; ! = not active in a repeat. Only some compounds are listed: those with a hit (about 2.3% of all), similar ones and a draw of the others.

SMILES | TRPC4 potent | TRPC4 act | TRPC4 block | TRPC6 inh | TRPC6 activator
COc1ccc(-n2cc(CNCCCN3CCCC3=O)c(-c3ccccc3Cl)n2)cc1 | i | i | i | i | i
O=C(O)CCn1nc(-c2ccc(F)cc2)cc(Cc2ccccc2)c1=O | i | i | i | i | i
CCc1nc(N=C(N)N)nc2ccccc12 | i | i | i | i | i
COc1ccc(OC)c(-c2cc(C3CCN(c4cc(Cl)nc(N)n4)CC3)[nH]n2)c1 | 12* | i | i | i | i
Fc1ccc(COc2ccc(Br)cc2CNCC2CCCO2)cc1 (centres undefined) | i | i | i | i | i
CCCCCCn1c(N2CCN(c3ccccc3)CC2)nc2c1c(=O)n(C)c(=O)n2C | 94* | i | i | i | i
CSCC[C@H](NC(=O)OC(C)(C)C)C(=O)N/N=C/c1cccc2cccnc12 | 10* | i | i | i | i
CCOC(=O)N1CCC(c2cc(=O)n3[nH]c(-c4ccccc4)cc3n2)CC1 | i | i | i | i | i
CCC1CCc2sc(C(=O)NCC(c3ccc(OC)cc3)N3CCCC3)cc2C1 (centres undefined) | i | 55* | i | i | i
CC1CN(C)C(C)c2c1oc1ccc(N)cc21 (centres undefined) | i | 239* | i | i | i
Cc1ccc(OCC(=O)NNC(=S)NC(=O)C(C)(C)C)c(Br)c1 | i | 235* | i | i | i
N=c1c(C(=O)NC2CCCC2)cc2c(=O)n3ccccc3nc2n1CCCN1CCOCC1 | i | i | i | i | i
Cc1ccc(C(=O)C2=C(O)C(=O)N(Cc3cccnc3)C2c2ccc(Cl)c(Cl)c2)o1 (centres undefined) | i | i | -6* | i | i
C=CCn1c(NCc2ccco2)nc2ccccc21 | 34* | i | i | i | i
CC(Sc1nc2sc3c(c2c(=O)n1-c1ccccc1)CCCC3)C(=O)O (centres undefined) | 17* | i | i | i | i
CNC(=S)N1N=C(c2ccc(C)cc2)CC1c1ccc(OC)c(OC)c1 (centres undefined) | i | i | i | i | i
COc1ccc(C(=O)NNC(=O)CN2CCC(n3nnc4cc(C)ccc43)CC2)cc1 | 16* | i | i | i | i
Clc1ccc(CN2C3=NCCN3c3ccccc32)cc1 | i | i | -6* | i | i
Cc1cc(-c2ccccc2)nc(N2CCN(c3ccccn3)CC2)n1 | i | i | i | i | i
COc1ccc(CCNC(C)=O)cc1 | i | i | i | i | i
COc1ccccc1C(=O)NCCCCNC(=O)c1ccccc1OC | i | i | i | i | i
CC1=CC(=O)C(C(C)C)=C/C1=N/OS(=O)(=O)c1ccccc1 | 21* | i | i | i | i
CCCCNC(=O)C(c1ccc(OCC(=O)OC)c(C(=O)OC)c1)N(CCOC)C(=O)CCCCCN1C(=O)NC(c2ccc(-c3ccccc3)cc2)C(C(=O)OCc2ccccc2)=C1C (centres undefined) | i | i | i | i | i
CC(C)CN(C(=O)C1CC1)c1c(N)n(Cc2ccccc2)c(=O)[nH]c1=O | 31* | i | i | i | i
CCc1ccc(Nc2n[n+](-c3ccccc3)c(-c3ccc(N(CC)CC)cc3)s2)cc1 | i | i | i | i | i
SMILES | TRPC4 potent | TRPC4 act | TRPC4 block | TRPC6 inh | TRPC6 activator
Cc1cccc(N2CCN(C(=O)NCc3ccc(Cl)cc3)CC2)c1 | i | i | i | i | i
CN1CCN(Cc2cn[nH]c2-c2ccc(F)cc2F)[C@@H](c2ccccc2)C1 | i | i | -5* | i | i
Cc1ccc(Cn2c(=N)c(C(=O)NCC3CCCO3)cc3c(=O)n4ccccc4nc32)cc1 (centres undefined) | 47* | i | i | i | i
O=C1COc2ccc(C(=O)COC(=O)c3ncc(Cl)c(Cl)c3Cl)cc2N1 | i | i | i | i | i
CCOc1ccccc1NC(=O)NCc1ccccn1 | i | i | i | i | i
Clc1ccc(CN2C3=NCCN3c3ccccc32)cc1Cl | i | i | -6* | i | i
COc1ccccc1N1CCN(C(c2cccs2)C(C)NC(=O)c2cccs2)CC1 (centres undefined) | i | 84* | i | i | i
Cc1nc2c3cc(Cl)ccc3n(CCN3CCCCC3)c2s1 | i | i | -6* | i | i
CCOC(=O)c1c(C)[nH]c(C)c1S(=O)(=O)N1CCN(c2ccc([N+](=O)[O-])cc2)CC1 | i | i | i | i | i
CNCCCOc1ccc2c(c1)CCC2 | 20* | 80* | i | i | i
CCCc1c(-c2ccc(O)cc2)nn(-c2ccc(O)cc2)c1-c1ccc(O)cc1 | 27* | i | i | i | i
Cc1ccc(OCc2nc(-c3cccs3)no2)c([N+](=O)[O-])c1 | i | i | i | i | i
O=c1c(Cc2ccc(F)cc2)c(O)ccn1Cc1ccc(F)cc1 | i | i | i | i | i
CC(C)Oc1ccccc1C1CC(=O)Nc2cc3c(cc21)OCCO3 (centres undefined) | 82* | i | i | i | i
CCOC(=O)C1CCN(c2cc3c(cc2NC(=O)c2cc(OC)ccc2Br)n(C)c(=O)n3C)CC1 | 12* | i | i | i | i
Cc1ccc(C(=O)NNC(=S)NC(=O)COc2ccccc2)cc1 | i | 119* | i | i | i
O=C(c1cccs1)N1CCN(c2ncc(C(F)(F)F)cc2Cl)CC1 | i | i | i | i | i
CNCC[C@H](Oc1cccc2ccccc12)c1cccs1 | i | i | i | -5.7*! | i
Cc1ccc(NC(=O)Cn2c(=O)oc3ccccc32)cc1 | i | i | i | i | i
Cc1ccc(C)c(OCCC(=O)OCC(=O)NC2CCCC2)c1 | i | i | i | i | i
Cc1cc(OCCN2CCOCC2)nc2ccccc12 | i | i | i | i | i
Cc1ccc(S(=O)(=O)CCc2nnc(NC(=O)COc3cccc(C)c3)s2)cc1 | i | i | i | i | i
CCOC(=O)CC(NS(=O)(=O)c1ccc(OC)c(C)c1)c1cccc([N+](=O)[O-])c1 (centres undefined) | i | i | -6* | i | i
CCCCN(CC)CCCNC(=S)Nc1ccc2nc(N3CCN(CC)CC3)cc(C)c2c1 | i | 71* | i | i | i
O=[N+]([O-])c1ccc(C[n+]2cccc(O)c2)cc1 | i | 168* | i | i | i
c1ccc(Nc2nc(Nc3ccccc3)nc(N3CCNCC3)n2)cc1 | i | 146* | i | i | i
Cc1ccnc(NC(=O)CCC(=O)N(CC(=O)NCc2ccccc2)Cc2cccs2)c1 | i | i | i | i | i
COC(=O)C1CCN(c2ccc(C(N)=O)cc2[N+](=O)[O-])CC1 | i | i | i | i | i
O=c1c(Cc2ccc(F)cc2)c(O)ccn1CCCn1ccnc1 | i | i | i | i | i

High-throughput results as filed in PubChem BioAssay.
